In ChEMBL document CHEMBL5715947 (Blood Cancer J, 2011):
Calls of active or inactive are those of the source. The rule behind the calls is not given here.

Columns and labels:
MOLM-13 [1] = assay: Antitumor activity against human MOLM-13 cells harboring FLT-3 ITD mutant xenografted in BALB/c nude mouse assessed as tumor growth inhibition at 50 mg/kg, po bid administered daily for 7 days relative to control; assay type: functional; conditions: MOLM-13, 168 h, time 7 day, read-out: TGI
MOLM-13 [2] = assay: Antitumor activity against human MOLM-13 cells harboring FLT-3 ITD mutant xenografted in BALB/c nude mouse assessed as decrease in phosphorylated […] residue at 150 mg/kg, po measured after 3 hrs by Western blot analysis; assay type: functional, organism-based
In short: (§1)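 Mice bearing s.c. MOLM-13 xenografts given a single oral dose of 150 mg/kg. Tumours harvested at 3 h; lysates immunoblotted for phospho-FLT3, -STAT3, -STAT5, -Akt and total actin.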

Leukemia cell [3] = assay: (§2) Induction of apoptosis in human derived Acute myeloid leukemic cells assessed increase in cleaved caspase-3/7 after 16 hrs by Caspase-Glo 3/7 assay; assay type: functional, cell-based
In short: (§3)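 Expanded primary AML blasts at 300 000 cells/ml treated 16 h; caspase-3/7 activity read by Caspase-Glo 3/7 luminescence and EC50 for apoptosis induction determined.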

[4] = as §2; assay type: functional, cell-based; conditions: Leukemia cell; in short: as §3
[5] = Antiproliferative activity against relapsed human derived M5b Fab type Acute myeloid leukemic cells assessed as reduction in cell viability incubated for 48 hr by CellTiter-Glo assay; assay type: functional, cell-based; conditions: Leukemia cell
In short: (§4)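 Primary AML peripheral blood or bone marrow mononuclear cells thawed and expanded ex vivo; blasts counted between day 10 and 13, characterised by CD123 FACS and FLT3 genotyping. Blasts treated 48 h; proliferation IC50 read by CellTiter-Glo.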

[6] = Antiproliferative activity against relapsed human derived Acute myeloid leukemic cells assessed as reduction in cell viability incubated for 48 hr by CellTiter-Glo assay; assay type: functional, cell-based; conditions: Leukemia cell; in short: as §4
MOLM-13 [7] = assay: Antitumor activity against human MOLM-13 cells harboring FLT-3 ITD mutant xenografted in BALB/c nude mouse assessed as decrease in phosphorylated STAT3 at Y704 residue at 150 mg/kg, po measured after 3 hrs by Western blot analysis; assay type: functional, organism-based; in short: as §1
[8] = Antiproliferative activity against human derived Acute myeloid leukemic cells assessed as reduction in cell viability incubated for 48 hr by CellTiter-Glo assay; assay type: functional, cell-based; conditions: Leukemia cell
[9] = Antiproliferative activity against relapsed human derived M2 Fab type Acute myeloid leukemic cells harboring FLT3-ITD mutant assessed as reduction in cell viability incubated for 48 hr by CellTiter-Glo assay; assay type: functional, cell-based; conditions: Leukemia cell; in short: as §4
RS4-11 [10] = assay: Induction of cell cycle arrest in human RS4-11 cells assessed increase in cell accumulation at G1 phase after 24 hrs by Propidium iodide staining based flow cytometric analysis; assay type: functional
In short: (§5)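 Cells then fixed in ice-cold 70% ethanol, stained with 20 ng/ml propidium iodide, and cell-cycle phases measured by flow cytometry.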

MV4-11 [11] = assay: Induction of apoptosis in human MV4-11 cells harboring FLT3-ITD mutant assessed necrotic cells at […] after 72 hrs by AnnexinV-FITC/Propidium iodide staining based flow cytometric analysis (reference value: 0.53 %); assay type: functional; conditions: dose 0.15 µM
MV4-11 [12] = assay: Induction of apoptosis in human MV4-11 cells harboring FLT3-ITD mutant assessed early apoptotic cells at 0.03 uM after 48 hrs by AnnexinV-FITC/Propidium iodide staining based flow cytometric analysis (reference value: 11.84 %); assay type: functional
MV4-11 [13] = assay: Induction of cell cycle arrest in human MV4-11 cells harboring FLT3-ITD mutant assessed increase in cell accumulation at G1 phase after 24 hrs by Propidium iodide staining based flow cytometric analysis; assay type: functional; in short: as §5
MV4-11 [14] = assay: Induction of apoptosis in human MV4-11 cells harboring FLT3-ITD mutant assessed necrotic cells at 0.03 uM after 72 hrs by AnnexinV-FITC/Propidium iodide staining based flow cytometric analysis (reference value: 0.53 %); assay type: functional
MV4-11 [15] = assay: Induction of apoptosis in human MV4-11 cells harboring FLT3-ITD mutant assessed increase in cleaved caspase-3/7 after 16 hrs by Caspase-Glo 3/7 assay; assay type: functional, cell-based
MV4-11 [16] = assay: Induction of apoptosis in human MV4-11 cells harboring FLT3-ITD mutant assessed early apoptotic cells at 0.03 uM after 72 hrs by AnnexinV-FITC/Propidium iodide staining based flow cytometric analysis (reference value: 7.34 %); assay type: functional
MV4-11 [17] = assay: Induction of apoptosis in human MV4-11 cells harboring FLT3-ITD mutant assessed as increase in early apoptotic cells after 48 hrs by AnnexinV-FITC/Propidium iodide staining based flow cytometric analysis; assay type: functional, cell-based; conditions: dose 0.03-0.15 µM
Leukemia cell [18] = assay: Induction of cell cycle arrest in human derived Acute myeloid leukemic cells assessed as increase in cell accumulation at G1 phase at 0.47 uM after 48 hrs by Propidium iodide staining based flow cytometric analysis
MV4-11 [19] = assay: Antitumor activity against human MV4-11 cells harboring FLT-3 ITD mutant xenografted in BALB/c nude mouse assessed as tumor growth inhibition at 100 mg/kg, po administered daily for 21 days relative to control; assay type: functional; conditions: MV4-11, 504 h, time 21 day, read-out: TGI
In short: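 Female BALB/c nude mice implanted s.c. in right flank with 1 × 10^7 MV4-11 cells in serum-free medium mixed 1:1 with Matrigel. Randomised on day 11 at mean 146–150 mm3 (n=10/group); oral hydrochloride salt once daily for 21 days in 0.5% methylcellulose/0.1% Tween-80. Doses are free-base equivalents; caliper twice weekly; ANOVA with Dunnett's test.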

MV4-11 [20] = assay: Induction of apoptosis in human MV4-11 cells harboring FLT3-ITD mutant assessed late apoptotic cells at 0.03 uM after 48 hrs by AnnexinV-FITC/Propidium iodide staining based flow cytometric analysis (reference value: 1.56 %); assay type: functional
MV4-11 [21] = assay: Induction of cell cycle arrest in human MV4-11 cells harboring FLT3-ITD mutant assessed decrease in cell accumulation at S phase after 24 hrs by Propidium iodide staining based flow cytometric analysis; assay type: functional; in short: as §5
MOLM-13 [22] = assay: Induction of cell cycle arrest in human MOLM-13 cells harboring FLT3-ITD mutant assessed increase in cell accumulation at G1 phase after 24 hrs by Propidium iodide staining based flow cytometric analysis; assay type: functional; in short: as §5
[23] = Antiproliferative activity against human derived M2 Fab type Acute myeloid leukemic cells assessed as reduction in cell viability incubated for 48 hr by CellTiter-Glo assay; assay type: functional, cell-based; conditions: Leukemia cell; in short: as §4
MOLM-13 [24] = assay: Antitumor activity against human MOLM-13 cells harboring FLT-3 ITD mutant xenografted in BALB/c nude mouse assessed as decrease in metastatic incidence at 150 mg/kg, po bid administered daily for 7 days; assay type: functional; conditions: time 7 day
RS4-11 [25] = assay: Induction of cell cycle arrest in human RS4-11 cells assessed decrease in cell accumulation at S phase after 24 hrs by Propidium iodide staining based flow cytometric analysis; assay type: functional; in short: as §5
MV4-11 [26] = assay: Induction of apoptosis in human MV4-11 cells harboring FLT3-ITD mutant assessed late apoptotic cells at 0.03 uM after 72 hrs by AnnexinV-FITC/Propidium iodide staining based flow cytometric analysis (reference value: 1.48 %); assay type: functional
MOLM-13 [27] = assay: Antitumor activity against human MOLM-13 cells harboring FLT-3 ITD mutant xenografted in BALB/c nude mouse assessed as decrease in phosphorylated STAT5 at Y694 residue at 150 mg/kg, po measured after 3 hrs by Western blot analysis; assay type: functional, organism-based; in short: as §1
[28] = Antiproliferative activity against human derived M5b Fab type Acute myeloid leukemic cells assessed as reduction in cell viability incubated for 48 hr by CellTiter-Glo assay; assay type: functional, cell-based; conditions: Leukemia cell; in short: as §4

Compound: C1=N/C2=N/c3ccc(OCCN4CCCC4)c(c3)COC/C=C/COCc3cccc(c3)C(=C1)N2 [PACRITINIB]
- inhibition in vivo at 50 mg/kg (MOLM-13 [1]): 15%
- Activity (MOLM-13 [2]): Active
- Activity (Leukemia cell [3]): Dose-Dependent Effect
- EC50 [4]: 268 nM
- IC50 [5]: 460 nM
- IC50 [6]: 1330 nM
- Activity (MOLM-13 [7]): Active
- IC50 [8]: 460 nM
- IC50 [9]: 340 nM
- Activity (RS4-11 [10]): Dose-Dependent Effect
- Activity (MV4-11 [11]): 4.06%
- Activity (MV4-11 [12]): 24.5%
- Activity (MV4-11 [13]): Dose-Dependent Effect
- Activity (MV4-11 [14]): 1.06%
- Activity (MV4-11 [15]): Dose-Dependent Effect
- EC50 (MV4-11 [15]; MV4-11, 16 h): 960 nM
- Activity (MV4-11 [16]): 22.69%
- Activity (MV4-11 [17]): Dose-Dependent Effect
- Activity (Leukemia cell [18]): Active
- inhibition in vivo at 100 mg/kg (MV4-11 [19]): 121%
- Activity (MV4-11 [20]): 5.58%
- Activity (MV4-11 [21]): Dose-Dependent Effect
- Activity (MOLM-13 [22]): Dose-Dependent Effect
- IC50 [23]: 350 nM
- Activity (MOLM-13 [24]): 0.33
- Activity (RS4-11 [25]): Dose-Dependent Effect
- Activity (MV4-11 [26]): 3.74%
- Activity (MOLM-13 [27]): Active
- IC50 [28]: 240 nM
